We go through 38 compounds from ChEMBL document CHEMBL4680209, “Design, synthesis, and evaluation of new 2-(quinoline-4-yloxy)acetamide-based antituberculosis agents” (Eur J Med Chem, 2020).

A word on the CC50: it is the concentration that lowers cell viability or growth by half. Broadly, the half-life is how long it takes for the measured level to halve.

In data set [1] the test system is Mycobacterium tuberculosis H37Rv. Description: Inhibition of Mycobacterium tuberculosis H37Rv ATCC 27294 QcrB assessed as reduction in bacterial growth by resazurin reduction microplate assay. The essentials: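 REMA in Middlebrook 7H9 with 10% ADC and 5% DMSO. Compounds come from 2 mg/mL DMSO stocks as 10-point 2-fold serial dilutions, with a top concentration of 5–40 µg/mL set by solubility. MIC is the lowest concentration preventing resazurin blue-to-pink conversion. Three independent experiments; the modal or highest value is reported, in µM.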
For orientation: Resazurin is reduced to fluorescent resorufin, in cell work by metabolically active cells.

Data set [2] can be described thus: Ratio of MIC for inhibition of Mycobacterium tuberculosis H37Rv ATCC 27294 QcrB assessed as reduction in bacterial growth to MIC for inhibition of Mycobacterium tuberculosis PT2 clinical isolate QcrB assessed as reduction in bacterial growth.
Data set [3] can be described thus: Ratio of MIC for inhibition of Mycobacterium tuberculosis H37Rv ATCC 27294 QcrB assessed as reduction in bacterial growth to MIC for inhibition of Mycobacterium tuberculosis PT12 clinical isolate QcrB assessed as reduction in bacterial growth.
Data set [4] is described as follows: Ratio of MIC for inhibition of Mycobacterium tuberculosis H37Rv ATCC 27294 QcrB assessed as reduction in bacterial growth to MIC for inhibition of Mycobacterium tuberculosis PT20 clinical isolate QcrB assessed as reduction in bacterial growth.
Data set [5] is described as follows: Cytotoxicity against human HepG2 cells assessed as reduction in cell viability measured after 72 hrs by MTT assay. The format is cell-based. The essentials:
(§1)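 Vero (2×10^3 cells/well) or HepG2 (4×10^3 cells/well) grown in DMEM with 10% inactivated FBS, gentamicin and amphotericin B, seeded 24 h, then exposed to compound at 1, 5 and 20 µM (2% DMSO) for 72 h at 37 °C, 5% CO2. MTT (5 mg/mL) added for 4 h; absorbance 570/655 nm. Viability relative to 2% DMSO control wells; CC50 derived.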
In general terms: Tetrazolium dyes change colour on reduction, which living cells bring about.

Data set [6] in a line: Cytotoxicity against human HepG2 cells assessed as reduction in cell viability measured after 72 hrs by neutral red uptake assay. The format is cell-based. The essentials:
(§2)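 Vero (2×10^3 cells/well) or HepG2 (4×10^3 cells/well) in DMEM with 10% inactivated FBS, seeded 24 h, treated at 1, 5 and 20 µM in 2% DMSO for 72 h at 37 °C, 5% CO2. After PBS wash, neutral red (25 µg/mL, serum-free medium) for 3 h; dye extracted with acetic acid/EtOH/water (1:50:49) for 30 min; absorbance 562 nm; viability versus 2% DMSO controls.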

Data set [7] can be described thus: Cytotoxicity against African green monkey Vero cells assessed as reduction in cell viability measured after 72 hrs by MTT assay. The format is cell-based. Conditions: chlorocebus sabaeus. The essentials:
as §1

Data set [8] is described as follows: Cytotoxicity against African green monkey Vero cells assessed as reduction in cell viability measured after 72 hrs by neutral red uptake assay. The format is cell-based. Conditions: chlorocebus sabaeus. The essentials: as §2
The nature of data set [9]: Intrinsic clearance in human liver S9 fraction at 2 uM measured after 30 mins in presence of NADPH by HPLC-MS analysis. The format is ADME, subcellular. Conditions: read-out: CLH. The essentials:
(§3)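 Compound at 2 µM incubated at 37°C with 1 mg/mL human liver S9 fraction (9,000 × g post-mitochondrial supernatant) containing NADPH. Remaining compound quantified by HPLC-MS/MS at 0, 5, 15 and 30 min to give in vitro disappearance half-life and intrinsic clearance (mL/min/kg). Verapamil served as positive control.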

The nature of data set [10]: Half life in human liver S9 fraction at 2 uM measured after 30 mins in presence of NADPH by HPLC-MS analysis. The format is ADME, subcellular. The essentials:
as §3

In data set [11] the test system is RAW264.7. Nature of the data set: Inhibition of Mycobacterium tuberculosis H37Rv ATCC 27294 QcrB infected in mouse RAW264.7 cells assessed as colony forming unit at 5 uM measured after 5 days (reference value: 4.66 +/- 0.23 log10CFU). The format is cell-based. Particulars: time 5.0 day.

SMILES strings stand for the structures. Converted amounts (≈) assume the structure as drawn.

For `COc1ccc2nc(C)cc(OCc3ccc4ccccc4c3)c2c1`, the MIC in data set [1] is 7.6 µM (≈ 2.5 µg/mL).

On to `COc1cc(COc2cc(C)nc3ccc(OC)cc23)cc(OC)c1`, for which the MIC in data set [1] came out at 29.5 µM (≈ 10 µg/mL).

For the compound `COc1ccc2nc(C)cc(OCC(=O)c3ccc(C)cc3)c2c1`, in [1], the MIC was found to be 15.6 µM (≈ 5.01 µg/mL).

On to `COc1ccc2nc(C)cc(OCc3cccc(C(F)(F)F)c3)c2c1`, for which the MIC in data set [1] amounted to 7.2 µM (≈ 2.5 µg/mL).

In the case of `COc1ccc2nc(C)cc(OCc3ccc(C(C)C)cc3)c2c1`, in [1], the MIC was 1.9 µM (≈ 0.611 µg/mL). Besides, the Ratio in [2], in data set [3] and in [4] was 1.9 in each case. The CC50 at 72 h is 13.1 µM in [5], 13 µM in [6], > 20 µM in data set [7] and > 20 µM in data set [8]. Moreover, the CLint scaled at 2 µM in [9] worked out at 17.4 mL/min/kg. Also, in [10], the half-life at 2 µM is 10 min.

With `COc1ccc2nc(C)cc(OCc3cccc(Br)c3)c2c1`, the MIC in data set [1] came out at 13.9 µM (≈ 4.98 µg/mL).

For the compound `COc1ccc2nc(C)cc(OCC(=O)c3ccc(Br)cc3)c2c1`, the MIC in data set [1] stood at 14.6 µM (≈ 5.64 µg/mL).

For the compound `COc1ccc2nc(C)cc(OCC(=O)c3ccccc3OC)c2c1`, the MIC in data set [1] worked out at 29.6 µM (≈ 9.99 µg/mL).

With `NNC(=O)c1ccncc1`, the MIC in data set [1] stood at 2.3 µM (≈ 0.315 µg/mL).

Take `COc1ccc2nc(C)cc(OCc3ccc4c(c3)OCO4)c2c1`: the MIC in data set [1] was determined as 30.9 µM (≈ 9.99 µg/mL).

On to `COc1ccc2nc(C)cc(OCC(=O)c3ccc(-c4ccccc4)cc3)c2c1`, for which, in data set [1], the MIC stood at 13 µM (≈ 4.98 µg/mL).

For the compound `COc1ccc2nc(C)cc(OCC(=O)c3ccc(Cl)c(Cl)c3)c2c1`, the MIC in data set [1] was 6.6 µM (≈ 2.48 µg/mL).

On to `COc1ccc2nc(C)cc(OCc3cccc(Cl)c3Cl)c2c1`, for which the MIC in data set [1] worked out at 28.7 µM (≈ 9.99 µg/mL).

For `COc1ccc2nc(C)cc(OCc3ccc(Cl)cc3)c2c1`, the MIC in data set [1] came to 15.9 µM (≈ 4.99 µg/mL).

Regarding `COc1ccc2nc(C)cc(OCc3ccc(Br)cc3)c2c1`, the MIC in data set [1] is 13.9 µM (≈ 4.98 µg/mL).

On to `COc1ccc(C(=O)COc2cc(C)nc3ccc(OC)cc23)cc1`, for which, in data set [1], the MIC is 7.4 µM (≈ 2.5 µg/mL).

As to `COc1ccc2nc(C)cc(OCc3cccc(Cl)c3)c2c1`, in [1], the MIC was 7.9 µM (≈ 2.48 µg/mL).

For the compound `COc1ccc2nc(C)cc(OCc3cccc(F)c3)c2c1`, in [1], the MIC was determined as 16.8 µM (≈ 5 µg/mL).

As to `COc1ccc2nc(C)cc(OCC(=O)c3cccc(Cl)c3)c2c1`, in data set [1], the MIC amounted to 1.8 µM (≈ 0.615 µg/mL). The Ratio in [2], in [3] and in data set [4] was 1.9 in each case. The CC50 at 72 h in data set [5], in data set [6], in data set [7] and in data set [8] was > 20 µM each time. In addition, the CLint scaled at 2 µM in data set [9] was 7.7 mL/min/kg. Further, in data set [10], the half-life at 2 µM is 78.2 min. Further, the Activity in [11] was found to be 3.8 log10CFU.

For the compound `COc1ccc2nc(C)cc(OCc3ccc(Br)c(Cl)c3)c2c1`, the MIC in data set [1] came out at 1.6 µM (≈ 0.628 µg/mL).

In the case of `COc1ccc2nc(C)cc(OCc3ccc(F)c(F)c3)c2c1`, the MIC in [1] turned out to be 3.9 µM (≈ 1.23 µg/mL).

Consider `COc1ccc2nc(C)cc(OCC(=O)c3ccc(F)cc3)c2c1`, for which the MIC in data set [1] worked out at 30.7 µM (≈ 9.99 µg/mL).

Take `COc1ccc2nc(C)cc(OCc3ccc(C(C)(C)C)cc3)c2c1`: in [1], the MIC was 3.7 µM (≈ 1.24 µg/mL).

As for `COc1ccc2nc(C)cc(OCc3ccccc3F)c2c1`, the MIC in data set [1] is 19.2 µM (≈ 5.71 µg/mL).

Turning to `COc1ccc2nc(C)cc(OC(C)C(=O)c3ccccc3)c2c1` (stereo unspecified), in [1], the MIC amounted to 31.1 µM (≈ 9.99 µg/mL).

Take `COc1cccc(COc2cc(C)nc3ccc(OC)cc23)c1`: the MIC in data set [1] stood at 32.3 µM (≈ 9.99 µg/mL).

As for `COc1ccc2nc(C)cc(OCC(=O)c3ccc(Cl)cc3)c2c1`, the MIC in data set [1] is 12.9 µM (≈ 4.41 µg/mL).

In the case of `COc1ccc2nc(C)cc(OCc3ccc(Cl)c(Cl)c3)c2c1`, the MIC in data set [1] was 0.3 µM (≈ 0.104 µg/mL). In addition, the CC50 at 72 h was 14.4 µM in data set [5], 14.9 µM in [6], > 20 µM in [7] and > 20 µM in data set [8]. The CLint scaled at 2 µM in data set [9] was found to be 12.6 mL/min/kg. The half-life at 2 µM in data set [10] is 30.6 min. For the same compound, the Activity in data set [11] was determined as 3.8 log10CFU.

Turning to `COc1ccc2nc(C)cc(OCc3ccc([N+](=O)[O-])cc3)c2c1`, the MIC in data set [1] came to 30.8 µM (≈ 9.99 µg/mL).

`COc1ccc2nc(C)cc(OCc3ccc(C(F)(F)F)cc3)c2c1`: the MIC in [1] is 7.2 µM (≈ 2.5 µg/mL).

In the case of `COc1ccc2nc(C)cc(OCC(=O)c3ccc(CC(C)C)cc3)c2c1`, in data set [1], the MIC came to 6.9 µM (≈ 2.51 µg/mL).

On to `CO[C@H]1/C=C/O[C@@]2(C)Oc3c(C)c(O)c4c(O)c(c(/C=N/N5CCN(C)CC5)c(O)c4c3C2=O)NC(=O)/C(C)=C\C=C\[C@H](C)[C@H](O)[C@@H](C)[C@@H](O)[C@@H](C)[C@H](OC(C)=O)[C@@H]1C`, for which the MIC in data set [1] was 0.05 µM (≈ 0.0411 µg/mL).

On to `COc1ccc2nc(C)cc(OCCc3ccccc3)c2c1`, for which the MIC in data set [1] stood at 34.1 µM (≈ 10 µg/mL).

Regarding `COc1ccc2nc(C)cc(OCc3ccccc3)c2c1`, the MIC in data set [1] is 5.6 µM (≈ 1.56 µg/mL).

For `COc1ccc2nc(C)cc(OCc3ccccc3Cl)c2c1`, the MIC in data set [1] is 18.8 µM (≈ 5.9 µg/mL).

As to `COc1ccc2nc(C)cc(OCC(=O)c3ccccc3)c2c1`, the MIC in data set [1] came to 1.3 µM (≈ 0.4 µg/mL). Further, the 50% cytotoxic concentration (CC50) at 72 h in data set [5], in data set [6], in data set [7] and in [8] was > 20 µM throughout. Also, in data set [9], the CLint scaled at 2 µM is 7.1 mL/min/kg. The half-life at 2 µM in [10] worked out at 87.5 min. For the same compound, the Activity in data set [11] came out at 4.06 log10CFU.

For `COc1cccc(C(=O)COc2cc(C)nc3ccc(OC)cc23)c1`, the MIC in data set [1] is 14.8 µM (≈ 4.99 µg/mL).

Take `COc1ccc2nc(C)cc(OCc3ccc(F)cc3)c2c1`: the MIC in data set [1] was determined as 16.8 µM (≈ 5 µg/mL).
